Results as given in ChEMBL document CHEMBL1131143, “Predictive models for GABAA/benzodiazepine receptor subtypes: studies of quantitative structure-activity relationships for imidazobenzodiazepines at five recombinant GABAA/benzodiazepine receptor subtypes [alphaxbeta3gamma2 (x = 1-3, 5, and 6)] via comparative molecular field analysis” (J Med Chem, 1998).

What follows are compounds tested against GABA-A receptor; alpha-6/beta-3/gamma-2 (Homo sapiens, UniProt P18507+P28472+Q16445) (assay: Binding affinity against Gamma-aminobutyric acid A receptor alpha-6-beta-3-gamma-2).
Assay type: protein-complex assay
Procedure, shortened: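 Cells scraped into PBS, spun at 3000g, resuspended in 10 mM KH₂PO₄/100 mM KCl pH 7.4. Nonspecific binding with 10⁻⁵ M diazepam; 1 h to equilibrium at 4 °C; filtration, ice-cold buffer wash, scintillation counting.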

GABA-A receptor; alpha-6/beta-3/gamma-2, sequence (Q16445 whole entry, one chain of several): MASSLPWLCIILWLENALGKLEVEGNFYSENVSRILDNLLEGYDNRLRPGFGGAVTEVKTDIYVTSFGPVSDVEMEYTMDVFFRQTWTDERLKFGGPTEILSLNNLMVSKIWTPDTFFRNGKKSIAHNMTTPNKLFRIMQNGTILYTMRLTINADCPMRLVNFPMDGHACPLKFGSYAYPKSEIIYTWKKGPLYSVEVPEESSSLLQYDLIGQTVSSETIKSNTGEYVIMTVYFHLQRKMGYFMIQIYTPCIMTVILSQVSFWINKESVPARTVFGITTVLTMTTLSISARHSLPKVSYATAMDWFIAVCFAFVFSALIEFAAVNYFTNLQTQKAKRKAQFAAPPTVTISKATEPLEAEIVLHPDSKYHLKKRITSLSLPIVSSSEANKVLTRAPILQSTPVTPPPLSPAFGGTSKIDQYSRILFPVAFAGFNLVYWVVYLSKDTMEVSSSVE

Compared with `CN1Cc2c(C(=O)OC(C)(C)C)ncn2-c2ccc(Br)cc2C1=O`, `CN1Cc2c(C(=O)OC(C)(C)C)ncn2-c2ccc(I)cc2C1=O` is 2-fold lower in Ki: 9.4 nM for the first, 4.6 nM for the second. The second binds more tightly here.

First: CCOC(=O)c1ncn2c1[C@@H]1CCCN1C(=O)c1cc(C#C[Si](C)(C)C)ccc1-2
Second: CCOC(=O)c1ncn2c1[C@@H]1CCCN1C(=O)c1cc(OC)ccc1-2
The Ki of the first is 4.1-fold higher: 340 nM for the first, 83.2 nM for the second.

First: C#Cc1ccc2c(c1)C(=O)N(C)Cc1c(C(=O)OCC)ncn1-2
Second: CCOCc1ncn2c1CN(C)C(=O)c1cc(Cl)ccc1-2
The Ki of the first is lower: 28.8 nM for the first, > 300 nM for the second. The first binds more tightly here.

These compounds were tested against T1, GABA-A receptor; alpha-5/beta-3/gamma-2 (Homo sapiens, UniProt P18507+P28472+P31644) (assay: Binding affinity for Gamma-aminobutyric acid A receptor alpha-5-beta-3-gamma-2).
T1 sequence (P18507 whole entry): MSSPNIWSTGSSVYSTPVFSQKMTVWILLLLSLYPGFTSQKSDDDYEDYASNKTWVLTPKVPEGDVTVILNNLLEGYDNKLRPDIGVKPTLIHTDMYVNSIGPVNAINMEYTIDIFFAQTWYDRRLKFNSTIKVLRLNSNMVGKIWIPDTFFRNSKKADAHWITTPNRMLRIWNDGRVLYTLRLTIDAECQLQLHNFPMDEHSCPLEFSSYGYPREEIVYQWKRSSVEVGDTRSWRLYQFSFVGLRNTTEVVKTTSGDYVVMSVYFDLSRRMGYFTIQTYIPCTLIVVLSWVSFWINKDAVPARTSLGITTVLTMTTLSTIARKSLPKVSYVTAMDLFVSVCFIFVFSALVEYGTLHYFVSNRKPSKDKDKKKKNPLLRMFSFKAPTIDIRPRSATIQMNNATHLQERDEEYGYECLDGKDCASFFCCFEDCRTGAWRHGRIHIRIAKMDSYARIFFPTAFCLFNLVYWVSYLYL
T1 sequence (P28472 whole entry): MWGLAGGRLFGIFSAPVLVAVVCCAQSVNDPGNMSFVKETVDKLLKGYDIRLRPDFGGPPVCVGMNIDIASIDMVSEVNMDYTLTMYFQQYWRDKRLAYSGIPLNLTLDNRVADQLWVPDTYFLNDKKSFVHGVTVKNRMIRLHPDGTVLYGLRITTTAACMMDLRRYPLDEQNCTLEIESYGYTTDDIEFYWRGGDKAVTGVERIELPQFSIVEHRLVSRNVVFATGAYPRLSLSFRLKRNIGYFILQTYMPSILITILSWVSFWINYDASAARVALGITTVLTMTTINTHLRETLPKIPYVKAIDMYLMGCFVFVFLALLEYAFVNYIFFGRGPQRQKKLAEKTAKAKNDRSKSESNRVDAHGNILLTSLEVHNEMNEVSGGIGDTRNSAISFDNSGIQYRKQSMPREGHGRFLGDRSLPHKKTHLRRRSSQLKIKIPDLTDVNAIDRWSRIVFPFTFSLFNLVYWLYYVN
T1 sequence (P31644 whole entry): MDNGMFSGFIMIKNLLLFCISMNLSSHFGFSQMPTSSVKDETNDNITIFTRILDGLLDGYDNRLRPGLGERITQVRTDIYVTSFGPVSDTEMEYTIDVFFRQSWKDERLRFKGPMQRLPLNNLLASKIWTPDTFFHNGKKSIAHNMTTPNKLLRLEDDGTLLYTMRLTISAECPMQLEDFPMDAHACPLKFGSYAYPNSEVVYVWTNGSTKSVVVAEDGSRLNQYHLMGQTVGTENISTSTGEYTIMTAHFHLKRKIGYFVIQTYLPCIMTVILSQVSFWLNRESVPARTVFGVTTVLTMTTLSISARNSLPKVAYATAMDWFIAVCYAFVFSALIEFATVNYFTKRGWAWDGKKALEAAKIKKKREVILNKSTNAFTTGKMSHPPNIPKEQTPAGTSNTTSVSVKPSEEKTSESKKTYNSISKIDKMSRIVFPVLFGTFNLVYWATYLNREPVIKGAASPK
Assay type: protein-complex assay

In order of falling Ki:
1. CCOCc1ncn2c1CN(C)C(=O)c1cc(Cl)ccc1-2  82.7 nM
2. CCOC(=O)c1ncn2c1[C@@H]1CCCN1C(=O)c1cc(C#C[Si](C)(C)C)ccc1-2  4 nM
3. C#Cc1ccc2c(c1)C(=O)N(C)Cc1c(C(=O)OCC)ncn1-2  0.49 nM
4. CN1Cc2c(C(=O)OC(C)(C)C)ncn2-c2ccc(Br)cc2C1=O  0.47 nM
5. CCOC(=O)c1ncn2c1[C@@H]1CCCN1C(=O)c1cc(OC)ccc1-2  0.45 nM
6. CN1Cc2c(C(=O)OC(C)(C)C)ncn2-c2ccc(I)cc2C1=O  0.38 nM

The compounds below were run against T2, GABA-A receptor; alpha-3/beta-3/gamma-2 (Homo sapiens, UniProt P18507+P28472+P34903) (assay: Binding affinity against alpha-3-beta-3-gamma-2 GABAA/BzR receptor subtype.).
T2 sequence (P18507 whole entry): T1 sequence (P18507 whole entry)
T2 sequence (P28472 whole entry): T1 sequence (P28472 whole entry)
T2 sequence (P34903 whole entry): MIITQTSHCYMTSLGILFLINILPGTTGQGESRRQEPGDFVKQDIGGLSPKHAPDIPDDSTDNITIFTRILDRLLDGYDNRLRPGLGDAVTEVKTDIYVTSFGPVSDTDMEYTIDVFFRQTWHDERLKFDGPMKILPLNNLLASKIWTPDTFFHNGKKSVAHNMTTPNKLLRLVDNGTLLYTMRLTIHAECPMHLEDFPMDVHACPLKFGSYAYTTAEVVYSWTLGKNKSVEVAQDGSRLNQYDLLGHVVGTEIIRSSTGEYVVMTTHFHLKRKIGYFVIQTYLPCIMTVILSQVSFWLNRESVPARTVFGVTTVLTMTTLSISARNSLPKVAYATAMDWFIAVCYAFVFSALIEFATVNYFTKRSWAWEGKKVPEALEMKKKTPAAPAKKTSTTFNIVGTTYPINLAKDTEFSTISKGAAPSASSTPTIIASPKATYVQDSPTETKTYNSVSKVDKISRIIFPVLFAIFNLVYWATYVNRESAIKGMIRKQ
Assay type: protein-complex assay

`CN1Cc2c(C(=O)OC(C)(C)C)ncn2-c2ccc(Br)cc2C1=O` and `CN1Cc2c(C(=O)OC(C)(C)C)ncn2-c2ccc(I)cc2C1=O` are within 1.5-fold of each other in Ki: 9.2 nM for the first, 10.9 nM for the second.

Going from `CCOC(=O)c1ncn2c1[C@@H]1CCCN1C(=O)c1cc(C#C[Si](C)(C)C)ccc1-2` to `CCOC(=O)c1ncn2c1[C@@H]1CCCN1C(=O)c1cc(OC)ccc1-2`, the Ki falls from 79 nM to 27.5 nM (2.9-fold).

First: C#Cc1ccc2c(c1)C(=O)N(C)Cc1c(C(=O)OCC)ncn1-2
Second: CCOCc1ncn2c1CN(C)C(=O)c1cc(Cl)ccc1-2
The Ki of the first is lower: 25.8 nM for the first, > 300 nM for the second.

These compounds were tested against T3, GABA-A receptor; alpha-2/beta-3/gamma-2 (Homo sapiens, UniProt P18507+P28472+P47869) (assay: Binding affinity tested against alpha-2-beta-3-gamma-2 GABAA/BzR receptor subtype.).
T3 sequence (P18507 whole entry): T1 sequence (P18507 whole entry)
T3 sequence (P28472 whole entry): T1 sequence (P28472 whole entry)
T3 sequence (P47869 whole entry): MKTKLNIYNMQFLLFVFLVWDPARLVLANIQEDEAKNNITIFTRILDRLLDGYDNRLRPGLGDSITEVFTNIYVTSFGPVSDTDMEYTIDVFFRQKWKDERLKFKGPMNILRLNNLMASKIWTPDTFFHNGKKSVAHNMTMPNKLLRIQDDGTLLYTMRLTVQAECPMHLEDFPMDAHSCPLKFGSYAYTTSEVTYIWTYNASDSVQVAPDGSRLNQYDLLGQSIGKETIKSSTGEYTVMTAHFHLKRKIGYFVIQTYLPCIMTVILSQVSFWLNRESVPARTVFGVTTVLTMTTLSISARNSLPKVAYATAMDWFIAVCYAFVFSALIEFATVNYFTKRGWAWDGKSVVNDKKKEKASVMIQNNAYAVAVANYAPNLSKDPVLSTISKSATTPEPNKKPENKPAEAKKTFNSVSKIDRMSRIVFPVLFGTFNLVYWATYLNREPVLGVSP
Assay type: protein-complex assay

`CN1Cc2c(C(=O)OC(C)(C)C)ncn2-c2ccc(Br)cc2C1=O` and `CN1Cc2c(C(=O)OC(C)(C)C)ncn2-c2ccc(I)cc2C1=O` are within 1.5-fold of each other in Ki: 10.7 nM for the first, 11.2 nM for the second.

Going from `CCOC(=O)c1ncn2c1[C@@H]1CCCN1C(=O)c1cc(C#C[Si](C)(C)C)ccc1-2` to `CCOC(=O)c1ncn2c1[C@@H]1CCCN1C(=O)c1cc(OC)ccc1-2`, the Ki falls from 124 nM to 27.4 nM (4.5-fold). The second binds more tightly here.

Going from `C#Cc1ccc2c(c1)C(=O)N(C)Cc1c(C(=O)OCC)ncn1-2` to `CCOCc1ncn2c1CN(C)C(=O)c1cc(Cl)ccc1-2`, the Ki rises from 21.4 nM to > 300 nM. The first binds more tightly here.

The compounds below were run against GABA-A receptor; alpha-1/beta-3/gamma-2 (Homo sapiens) (UniProt P14867+P18507+P28472) (assay: It is the ratio of Ki value for alpha-1-beta-3-gamma-2 to that of alpha-5-beta-3-gamma-2).
Assay type: protein-complex assay

Compared with `CN1Cc2c(C(=O)OC(C)(C)C)ncn2-c2ccc(Br)cc2C1=O`, `CN1Cc2c(C(=O)OC(C)(C)C)ncn2-c2ccc(I)cc2C1=O` is higher in Ratio: 24.3 for the first, 25.5 for the second.

First: CCOC(=O)c1ncn2c1[C@@H]1CCCN1C(=O)c1cc(C#C[Si](C)(C)C)ccc1-2
Second: CCOC(=O)c1ncn2c1[C@@H]1CCCN1C(=O)c1cc(OC)ccc1-2
The Ratio of the first is lower: 50 for the first, 108 for the second.

`C#Cc1ccc2c(c1)C(=O)N(C)Cc1c(C(=O)OCC)ncn1-2` and `CCOCc1ncn2c1CN(C)C(=O)c1cc(Cl)ccc1-2` cannot be ordered by Ratio: 58 for the first, > 3.6 for the second.

Each compound was assayed against T4, GABA-A receptor; alpha-1/beta-3/gamma-2 (Homo sapiens, UniProt P14867+P18507+P28472) (assay: Binding affinity against alpha-1-beta-3-gamma-2 GABAA/BzR receptor subtype.).
T4 sequence (P14867 whole entry): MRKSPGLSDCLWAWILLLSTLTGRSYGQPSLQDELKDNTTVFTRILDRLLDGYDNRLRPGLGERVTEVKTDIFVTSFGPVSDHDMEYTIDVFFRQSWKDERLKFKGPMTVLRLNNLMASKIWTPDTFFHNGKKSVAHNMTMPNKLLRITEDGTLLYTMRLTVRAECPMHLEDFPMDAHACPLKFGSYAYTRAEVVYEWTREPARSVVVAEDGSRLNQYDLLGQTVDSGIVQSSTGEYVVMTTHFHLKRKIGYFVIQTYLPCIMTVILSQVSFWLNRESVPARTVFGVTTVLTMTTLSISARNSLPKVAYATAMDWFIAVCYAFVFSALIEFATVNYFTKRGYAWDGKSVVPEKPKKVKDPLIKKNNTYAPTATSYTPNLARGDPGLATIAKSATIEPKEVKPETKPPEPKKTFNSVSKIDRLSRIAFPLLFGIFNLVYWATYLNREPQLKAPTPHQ
T4 sequence (P18507 whole entry): T1 sequence (P18507 whole entry)
T4 sequence (P28472 whole entry): T1 sequence (P28472 whole entry)
Assay type: protein-complex assay

`CN1Cc2c(C(=O)OC(C)(C)C)ncn2-c2ccc(Br)cc2C1=O` and `CN1Cc2c(C(=O)OC(C)(C)C)ncn2-c2ccc(I)cc2C1=O` are within 1.5-fold of each other in Ki: 11.4 nM for the first, 9.7 nM for the second.

Compared with `CCOC(=O)c1ncn2c1[C@@H]1CCCN1C(=O)c1cc(C#C[Si](C)(C)C)ccc1-2`, `CCOC(=O)c1ncn2c1[C@@H]1CCCN1C(=O)c1cc(OC)ccc1-2` is 4.1-fold lower in Ki: 200 nM for the first, 48.5 nM for the second.

First: C#Cc1ccc2c(c1)C(=O)N(C)Cc1c(C(=O)OCC)ncn1-2
Second: CCOCc1ncn2c1CN(C)C(=O)c1cc(Cl)ccc1-2
The Ki of the first is lower: 28.4 nM for the first, > 300 nM for the second. The first binds more tightly here.
